Reference: ChEMBL document CHEMBL4373712, “Bioactivatable Pseudotripeptidization of Cyclic Dipeptides To Increase the Affinity toward Oligopeptide Transporter 1 for Enhanced Oral Absorption: An Application to Cyclo(l-Hyp-l-Ser) (JBP485)” (J Med Chem, 2019)
Calls of active or inactive are those of the source. No cut-off for these calls is given here.

Experiments:
[1] = Terminal half-life in Sprague-Dawley rat assessed as JBP485 level at 12 mg/kg equiv of JBP485 administered orally by UPLC-MS/MS analysis; format: ADME, organism-based; conditions: in vivo, po
How it was run: (§1)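 Fasted male SD rats (200–250 g), oral 12 mg/kg (prodrugs calculated as JBP485). Jugular blood 0.083–10 h, centrifuged, plasma JBP485 by UPLC-MS/MS; n=6.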

Rattus norvegicus [2] = test: (§2) Anti-hepatitis activity in ANIT-induced Sprague-Dawley rat model of liver injury assessed as reduction in serum aspartate aminotransferase level at 3.125 to 25 mg/kg, po administered 30 mins prior to ANIT challenge and subsequent dosing at 8, 22, 32, and 46 hrs post ANIT challenge and measured 48 hrs post ANIT challenge; format: functional, organism-based
How it was run: (§3)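 ANIT (50 mg/kg ip, olive oil) cholestatic liver injury in male SD rats, 6 per group. Oral or ip dosing (UDCA 100 mg/kg po in CMC-Na) at 30 min before and 8, 22, 32 and 46 h after ANIT. Serum collected at 48 h from the abdominal aorta; ALT and AST activities measured with kits.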

[3] = biological target: T1, Solute carrier family 15 member 1 (Rattus norvegicus, UniProt P51574); test: Ratio of test compound effect to JBP485 effect for substrate activity at PEPT1 in Sprague-Dawley rat jejunum assessed as effective permeability; format: ADME, tissue-based
T1 sequence (P51574 whole entry): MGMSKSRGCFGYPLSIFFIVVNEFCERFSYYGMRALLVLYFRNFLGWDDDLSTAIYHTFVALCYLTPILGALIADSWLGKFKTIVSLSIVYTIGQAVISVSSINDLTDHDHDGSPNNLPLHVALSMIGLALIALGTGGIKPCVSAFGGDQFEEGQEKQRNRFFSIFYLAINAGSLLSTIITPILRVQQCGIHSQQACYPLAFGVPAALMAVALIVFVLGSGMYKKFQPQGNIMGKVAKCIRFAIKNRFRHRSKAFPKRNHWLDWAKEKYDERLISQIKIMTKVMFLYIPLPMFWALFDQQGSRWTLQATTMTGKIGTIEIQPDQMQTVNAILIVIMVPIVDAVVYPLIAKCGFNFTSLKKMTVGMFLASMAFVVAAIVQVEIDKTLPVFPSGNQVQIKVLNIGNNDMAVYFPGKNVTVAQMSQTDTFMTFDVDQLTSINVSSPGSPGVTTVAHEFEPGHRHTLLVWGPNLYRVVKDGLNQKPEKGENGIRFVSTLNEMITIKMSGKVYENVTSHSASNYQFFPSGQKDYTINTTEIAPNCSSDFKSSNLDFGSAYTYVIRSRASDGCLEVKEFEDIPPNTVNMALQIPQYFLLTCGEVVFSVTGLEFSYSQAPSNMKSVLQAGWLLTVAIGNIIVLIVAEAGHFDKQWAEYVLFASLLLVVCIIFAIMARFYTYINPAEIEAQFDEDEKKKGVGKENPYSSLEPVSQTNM
How it was run: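 In situ single-pass jejunal perfusion in fasted (12 h) male SD rats anaesthetised with urethane 1.5 g/kg i.p. About 10 cm of jejunum was perfused at 0.2 mL/min with pH 6.0 HEPES buffer containing 5 mM compound. Outflow was collected 15–120 min after steady state and assayed by HPLC. Peff was calculated from outlet/inlet concentration and volume ratios and segment radius and length.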

[4] = Oral bioavailability in Sprague-Dawley rat assessed as JBP485 level at 12 mg/kg equiv of JBP485 by UPLC-MS/MS analysis; format: ADME, organism-based; conditions: in vivo
How it was run: (§4)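 Male SD rats, 200-250 g, fasted 12 h with water, n=6. Oral dose of 12 mg/kg as JBP485 equivalent; dose-effect arms at 12 and 100 mg/kg. JBP485 given iv at 6 mg/kg as the reference. Jugular blood taken at 0.083-10 h. Plasma JBP485 by UPLC-MS/MS. Absolute F = (AUCpo×Div)/(AUCiv×Dpo)×100%, using AUC0-t.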

[5] = Ratio of half-life in pH 7.2 phosphate buffer to half-life in Sprague-Dawley rat plasma; format: ADME
[6] = Cmax in Sprague-Dawley rat at 6 mg/kg, iv by UPLC-MS/MS analysis; format: ADME, organism-based; design: dose 6 mg/kg, route intravenous; conditions: in vivo; how it was run: as §4
[7] = Cmax in Sprague-Dawley rat assessed as JBP485 level at 12 mg/kg, po by LC-MS/MS analysis; format: ADME, organism-based; design: dose 12 mg/kg, route oral; conditions: in vivo; how it was run: as §4
[8] = Terminal half-life in Sprague-Dawley rat at 6 mg/kg, iv by UPLC-MS/MS analysis; format: ADME, organism-based; conditions: in vivo, read-out: beta t1/2 (converted)
How it was run: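 Fasted male SD rats given JBP485 6 mg/kg intravenously. Jugular blood sampled 0.083–10 h, plasma by UPLC-MS/MS; n=6.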

[9] = AUC (0 to t) in Beagle dog at 12 mg/kg, po by UPLC-MS/MS analysis; format: ADME, organism-based, Canis lupus familiaris; conditions: in vivo
How it was run: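 Male beagle dogs, 2 years old, 8-10 kg, n=6. Single oral dose of 12 mg/kg (prodrug dosed as JBP485 equivalent) given in aqueous solution. Jugular venipuncture blood taken at 0.167-8 h into sodium heparin tubes. Plasma JBP485 measured by UPLC-MS/MS; AUC0-t and Cmax from the concentration-time profiles.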

Rattus norvegicus [10] = test: (§5) Anti-hepatitis activity in ANIT-induced Sprague-Dawley rat model of liver injury assessed as reduction in hepatocellular edema at 6.25 to 25 mg/kg, po administered 30 mins prior to ANIT challenge and subsequent dosing at 8, 22, 32, and 46 hrs post ANIT challenge and measured 48 hrs post ANIT challenge by H and E staining-based assay; format: functional, organism-based
How it was run: (§6)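 ANIT 50 mg/kg ip liver-injury model in male SD rats, 6 per group. Oral or ip treatment at 30 min before and 8, 22, 32 and 46 h after ANIT. Liver excised at 48 h, fixed in 4% formalin, stained with H&E, and examined microscopically for hepatocellular edema and necrosis.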

[11] = Cmax in Sprague-Dawley rat at 12 mg/kg, po by UPLC-MS/MS analysis; format: ADME, organism-based; design: dose 12 mg/kg, route oral; conditions: in vivo; how it was run: as §4
Rattus norvegicus [12] = test: as §5, with “in liver necrosis” for “in hepatocellular edema”, “to 12.5” for “to 25”, “mg/kg, ip” for “mg/kg, po”; format: functional, organism-based; how it was run: as §6
Rattus norvegicus [13] = test: as §2, with “alanine” for “aspartate”, “6.25” for “3.125”; format: functional, organism-based; how it was run: as §3
[14] = AUC (0 to t) in Sprague-Dawley rat at 12 mg/kg, po by UPLC-MS/MS analysis; format: ADME, organism-based; conditions: in vivo; how it was run: as §4
[15] = Tmax in Sprague-Dawley rat assessed as JBP485 level at 12 mg/kg, po by LC-MS/MS analysis; format: ADME, organism-based; conditions: in vivo
How it was run: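 Male SD rats (200–250 g) fasted 12 h, given JBP485 or prodrug (calculated as JBP485) orally at 12 or 100 mg/kg. Jugular blood sampled 0.083–10 h, plasma JBP485 by UPLC-MS/MS; n=6.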

Rattus norvegicus [16] = test: as §2, with “at 6.25” for “at 3.125”, “to 12.5” for “to 25”, “mg/kg, ip” for “mg/kg, po”; format: functional, organism-based; how it was run: as §3
[17] = Terminal half-life in Sprague-Dawley rat at 12 mg/kg, po by UPLC-MS/MS analysis; format: ADME, organism-based; conditions: in vivo, read-out: beta t1/2 (converted); how it was run: as §1
[18] = AUC (0 to t) in Sprague-Dawley rat assessed as JBP485 level at 100 mg/kg, po by LC-MS/MS analysis; format: ADME, organism-based; conditions: in vivo; how it was run: as §4

SMILES | beta t1/2 [1] [h] | Activity (Rattus norvegicus [2]) | Ratio [3] | F [4] [%] | Ratio [5] | Cmax [6] [nM/ml] | Cmax [7] [nM/ml] | half-life [8] [h] | AUCt [9] [nM/ml.hr] | Activity (Rattus norvegicus [10]) | Cmax [11] [µM] | Activity (Rattus norvegicus [12]) | Activity (Rattus norvegicus [13]) | AUCt [14] [nM/ml.hr] | Tmax [15] [h] | Activity (Rattus norvegicus [16]) | half-life [17] [h] | AUCt [18] [µM·h]
CC(C)[C@H](N)C(=O)OC[C@@H]1NC(=O)[C@@H]2C[C@@H](O)CN2C1=O | 2.11 | Active | 6.03 | 50.1 | 3 to 35 | – | – | – | – | – | – | – | – | – | – | – | – | –
O=C1N[C@@H](CO)C(=O)N2C[C@H](O)C[C@@H]12 | – | – | – | – | – | 334.91 | 27.84 | 1.13 | 89.15 | Active | 27.8 | Active | Active | 81.4 | 1.25 | Active | 2.12 | 324
